Measurements from ChEMBL document CHEMBL4177623, “Concise syntheses and HCV NS5B polymerase inhibition of (2'R)-3 and (2'S)-2'-ethynyluridine-10 and related nucleosides” (Bioorg Med Chem Lett, 2017).

The molecules below were run on Hepatitis C virus (assay: Antiviral activity against HCV genotype 1b Con1 infected in replicon cells after 3 days by real-time PCR analysis). Settings: isolate Con1, 72 h.
Format: functional, organism-based, Hepacivirus hominis
In short: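 Con1 genotype 1b replicon cells plated at 5000/well one day before dosing; inhibitor added from DMSO in 10 serial twofold dilutions, triplicate, final 0.5% DMSO, 10% FBS. Harvest 3 days post-dose; replicon RNA measured by real-time RT-PCR (Taqman) normalised to GAPDH RNA; EC50 derived.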

EC50 [µM]	Compound
> 100	CC#C[C@@]1(F)[C@H](O)[C@@H](CO)O[C@H]1n1ccc(=O)[nH]c1=O
> 100	C#C[C@@]1(O)[C@H](O)[C@@H](CO)O[C@H]1n1ccc(=O)[nH]c1=O
> 100	CC#C[C@@]1(O)[C@H](O)[C@@H](CO)O[C@H]1n1ccc(=O)[nH]c1=O

What follows are molecules tested against RNA-directed RNA polymerase (Hepacivirus hominis, UniProt O39930) (assay: Inhibition of wild-type HCV genotype 1b BK NS5B Cdelta55 RNA dependent RNA polymerase using RNA as substrate after 1 hr in presence of NTPs by [33P]-CTP based topcount assay). Settings: not given.
RNA-directed RNA polymerase, sequence (O39930 whole entry): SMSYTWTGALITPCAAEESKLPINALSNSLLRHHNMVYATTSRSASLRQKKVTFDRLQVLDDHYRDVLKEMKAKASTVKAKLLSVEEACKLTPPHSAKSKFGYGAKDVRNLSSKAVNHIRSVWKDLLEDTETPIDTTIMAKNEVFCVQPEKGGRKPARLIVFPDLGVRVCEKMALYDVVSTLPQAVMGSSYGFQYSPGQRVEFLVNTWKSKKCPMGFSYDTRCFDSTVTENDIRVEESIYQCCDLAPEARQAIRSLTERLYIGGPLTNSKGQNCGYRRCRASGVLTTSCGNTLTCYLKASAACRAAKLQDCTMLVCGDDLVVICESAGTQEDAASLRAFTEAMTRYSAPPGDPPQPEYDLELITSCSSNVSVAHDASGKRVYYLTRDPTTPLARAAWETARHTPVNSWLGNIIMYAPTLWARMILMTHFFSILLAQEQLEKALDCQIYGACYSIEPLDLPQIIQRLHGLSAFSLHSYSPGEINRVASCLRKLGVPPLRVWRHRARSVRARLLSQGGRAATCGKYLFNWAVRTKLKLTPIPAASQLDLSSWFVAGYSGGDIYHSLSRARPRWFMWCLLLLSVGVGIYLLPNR
Design: species or system Hepatitis C virus (isolate BK)

Compound	IC50 [µM]
CC#C[C@@]1(O)[C@H](O)[C@@H](COP(=O)(O)OP(=O)(O)OP(=O)(O)O)O[C@H]1n1ccc(=O)[nH]c1=O	0.16
C#C[C@]1(O)[C@H](O)[C@@H](COP(=O)(O)OP(=O)(O)OP(=O)(O)O)O[C@H]1n1ccc(=O)[nH]c1=O	54
C#C[C@@]1(O)[C@H](O)[C@@H](COP(=O)(O)OP(=O)(O)OP(=O)(O)O)O[C@H]1n1ccc(=O)[nH]c1=O	0.09

Results, then the molecule that gave them:

IC50 [µM]	Compound
9.9	CC#C[C@@]1(F)[C@H](O)[C@@H](COP(=O)(O)OP(=O)(O)OP(=O)(O)O)O[C@H]1n1ccc(=O)[nH]c1=O
1.1	CCCCCCN(C)C.CCCCCCN(C)C.CCCCCCN(C)C.CCCCCCN(C)C.C[C@@]1(F)[C@H](O)[C@@H](COP(=O)(O)OP(=O)(O)OP(=O)(O)O)O[C@H]1n1ccc(=O)[nH]c1=O
3.6	C#C[C@@]1(F)[C@H](O)[C@@H](COP(=O)(O)OP(=O)(O)OP(=O)(O)O)O[C@H]1n1ccc(=O)[nH]c1=O
